We go through 14 compounds from ChEMBL document CHEMBL1155223, “2-Phenylpyrazolo[4,3-d]pyrimidin-7-one as a new scaffold to obtain potent and selective human A3 adenosine receptor antagonists: new insights into the receptor-antagonist recognition” (J Med Chem, 2009).

The target of assay [1] is T1, Adenosine receptor A3 (Homo sapiens, UniProt P0DMS8).
T1 sequence (P0DMS8 whole entry): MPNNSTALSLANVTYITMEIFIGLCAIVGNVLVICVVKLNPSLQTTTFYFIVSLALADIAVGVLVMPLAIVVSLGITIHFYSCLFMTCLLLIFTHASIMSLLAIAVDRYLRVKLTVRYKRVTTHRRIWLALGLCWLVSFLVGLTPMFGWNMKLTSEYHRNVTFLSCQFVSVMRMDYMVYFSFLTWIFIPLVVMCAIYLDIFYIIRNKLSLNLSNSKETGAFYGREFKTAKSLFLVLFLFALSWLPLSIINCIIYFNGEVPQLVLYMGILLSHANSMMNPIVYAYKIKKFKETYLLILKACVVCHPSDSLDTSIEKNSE
Nature of the assay: Antagonist activity at human cloned adenosine A3 receptor expressed in CHO cells assessed as inhibition of Cl-IB-MECA-inhibited [3H]cAMP production by scintillation counting. Format: functional, cell-based. The essentials: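 hA3-transfected CHO cells (1 × 10⁶ cells/assay), preincubated 10 min at 37 °C with adenosine deaminase 2 IU/mL plus Ro 20-1724, pH 7.4; forskolin 1 μM and Cl-IB-MECA 100 nM present. Stopped with cold 6% TCA; cAMP measured by [3H]cAMP binding-protein competition. IC50 from sigmoid nonlinear regression, mean ± SEM of four experiments; single-point data at 1 μM as percent inhibition.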
On the technique in general: Cyclic AMP is a second messenger, typically raised through Gs and lowered through Gi signalling.

Assay [2] addresses T1, Adenosine receptor A3. Nature of the assay: Displacement of [125I]AB-MECA from human cloned adenosine A3 receptor expressed in CHO cells after 120 mins by scintillation counting. In kind it is cell-based. In a few lines: (§1)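 hA3 CHO membranes (50 μg protein) incubated with [125I]AB-MECA 0.5 nM in 50 mM Tris-HCl, 10 mM MgCl2, 1 mM EDTA, pH 7.4, 120 min at 4 °C; six to eight ligand concentrations. Nonspecific binding with 1 μM AB-MECA. Ki via Cheng–Prusoff, mean ± SEM of four assays in duplicate; percent inhibition given at 1 μM.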

Assay [3] deals with T2, Adenosine receptor A1 (Homo sapiens) (UniProt P30542).
T2 sequence (whole entry): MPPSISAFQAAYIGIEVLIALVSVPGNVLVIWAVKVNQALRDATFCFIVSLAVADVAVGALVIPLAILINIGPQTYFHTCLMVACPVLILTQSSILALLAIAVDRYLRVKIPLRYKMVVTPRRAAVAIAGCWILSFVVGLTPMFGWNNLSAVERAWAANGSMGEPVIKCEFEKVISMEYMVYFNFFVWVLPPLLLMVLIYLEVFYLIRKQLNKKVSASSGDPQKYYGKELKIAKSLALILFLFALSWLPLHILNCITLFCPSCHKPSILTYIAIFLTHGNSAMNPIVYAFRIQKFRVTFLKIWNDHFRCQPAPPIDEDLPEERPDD
The assay is described as follows: Inhibition of [125I]DPCPX binding to human cloned adenosine A1 receptor expressed in CHO cells at 1 uM after 120 mins by scintillation counting. Format: cell-based. The note with it: in the assay text read “[3H]DPCPX” for “[125I]DPCPX”. The essentials:
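Membranes from hA1 CHO (50 μg protein) with [3H]DPCPX 1 nM, 50 mM Tris-HCl pH 7.4, 120 min at 25 °C; nonspecific binding defined by 10 μM CHA. Percent inhibition at 1 μM test compound.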

The target of assay [4] is Adenosine receptor A2a (Homo sapiens) (UniProt P29274). The assay is described as follows: Inhibition of [125I]Z241385 binding to human cloned adenosine A2A receptor expressed in CHO cells at 1 uM after 120 mins by scintillation counting. In kind it is cell-based.
Adenosine receptor A2a (Homo sapiens), sequence (P29274 whole entry): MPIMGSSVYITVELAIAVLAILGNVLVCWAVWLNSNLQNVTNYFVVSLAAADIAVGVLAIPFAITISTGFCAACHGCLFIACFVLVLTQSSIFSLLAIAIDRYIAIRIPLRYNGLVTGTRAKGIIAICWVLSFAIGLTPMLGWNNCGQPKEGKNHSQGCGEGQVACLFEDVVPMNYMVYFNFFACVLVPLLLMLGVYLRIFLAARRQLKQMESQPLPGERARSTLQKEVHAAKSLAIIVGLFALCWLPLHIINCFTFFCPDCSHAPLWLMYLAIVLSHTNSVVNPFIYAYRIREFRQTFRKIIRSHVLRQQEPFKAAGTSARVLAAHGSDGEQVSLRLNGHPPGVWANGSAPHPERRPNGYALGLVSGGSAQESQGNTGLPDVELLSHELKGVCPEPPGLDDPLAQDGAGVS
For assay [5], the target named is T3, Adenosine receptor A2b (Homo sapiens) (UniProt P29275).
T3 sequence (whole entry): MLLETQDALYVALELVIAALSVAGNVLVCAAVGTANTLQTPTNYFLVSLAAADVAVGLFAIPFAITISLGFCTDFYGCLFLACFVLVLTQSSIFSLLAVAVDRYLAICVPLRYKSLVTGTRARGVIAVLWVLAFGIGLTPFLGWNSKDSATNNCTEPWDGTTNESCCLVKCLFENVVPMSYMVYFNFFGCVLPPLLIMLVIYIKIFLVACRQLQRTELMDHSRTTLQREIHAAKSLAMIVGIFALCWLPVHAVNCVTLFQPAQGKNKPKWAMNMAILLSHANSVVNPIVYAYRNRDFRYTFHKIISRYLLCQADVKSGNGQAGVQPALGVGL
Nature of the assay: Antagonist activity at human adenosine A2B receptor expressed in CHO cells assessed as inhibition of NECA-stimulated [3H]cAMP production at 1 uM by scintillation counting. Format: functional, cell-based. In a few lines: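 Suspended CHO cells stably expressing hA2B (1 × 10⁶ cells/assay) in buffer with adenosine deaminase 2 IU/mL and Ro 20-1724, preincubated 10 min at 37 °C, pH 7.4. Stimulated with NECA 200 nM; compound at 1 μM; percent inhibition reported. Stopped with cold 6% TCA, ether-extracted, cAMP quantified by [3H]cAMP competition with beef adrenal binding protein.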

Assay [6] has as its target T4, Adenosine receptor A3 (Homo sapiens) (UniProt P0DMS8).
T4 sequence (whole entry): T1 sequence (P0DMS8 whole entry)
Nature of the assay: Inhibition of [125I]AB-MECA binding to human cloned adenosine A3 receptor expressed in CHO cells at 1 uM after 120 mins by scintillation counting. In kind it is cell-based. The essentials:
as §1

Assay [7] has as its target T4, Adenosine receptor A3 (Homo sapiens). The note with it: CHO, 1 uM.

Molecules are shown by their SMILES.

With `COc1ccc(-n2cc3nc[nH]c(=O)c3n2)cc1`, the IC50 at Adenosine receptor A3 [1] is 270 nM. Besides, the inhibition constant Ki at Adenosine receptor A3 [2] was 54 nM. Also, the inhibition is 2% in assay [3], 1% in assay [4] and 3% in assay [5].

Take `COc1ccc(-n2cc3nc(-c4ccccc4)[nH]c(=O)c3n2)cc1`: the inhibition is 16% in assay [6], 1% in assay [3], 1% in assay [4] and 5% in assay [5].

With `Nc1nc(NCCc2ccc(O)cc2)nc2nc(-c3ccco3)nn12`, the inhibition in assay [6] is 5%; in assay [7], 2%.

Take `O=c1[nH]c(Cc2ccccc2)nc2cn(-c3ccccc3)nc12`: on Adenosine receptor A3 [2], the Ki was determined as 900 nM. The inhibition was 11% in assay [3], 1% in assay [4], 4% in assay [5] and 6% in assay [7].

Turning to `COc1ccc(-n2cc3nc(C)[nH]c(=O)c3n2)cc1`, the 50% inhibitory concentration (IC50) on Adenosine receptor A3 [1] came to 5.2 nM. Further, at Adenosine receptor A3 [2], the Ki came out at 1.2 nM. The inhibition was determined as 5% in assay [3], 1% in assay [4] and 2% in assay [5].

Turning to `O=c1[nH]c(=O)c2nn(-c3ccccc3)cc2[nH]1`, the inhibition came to 12% in assay [6], 4% in assay [3], 5% in assay [4] and 2% in assay [5].

Turning to `Cc1cccc(-n2cc3nc(C)[nH]c(=O)c3n2)c1`, on Adenosine receptor A3 [1], the IC50 came out at 354 nM. Also, on Adenosine receptor A3 [2], the affinity corresponds to a Ki of 72 nM. Also, the results for the inhibition in assay [3], in assay [4] and in assay [5] were 4%, 1% and 2%, respectively.

In the case of `CCc1nc2cn(-c3ccccc3)nc2c(=O)[nH]1`, the half-maximal inhibitory concentration (IC50) at Adenosine receptor A3 [1] is 245 nM. At Adenosine receptor A3 [2], this compound showed an inhibition constant Ki of 52 nM. Also, the values for the inhibition in assay [3], in assay [4] and in assay [5] were 11%, 6% and 1%, respectively.

On to `O=c1[nH]c(-c2ccccc2)nc2cn(-c3ccccc3)nc12`, for which the inhibition came out at 10% in assay [6], 22% in assay [3], 10% in assay [4] and 4% in assay [5].

As to `Cc1nc2cn(-c3ccccc3)nc2c(=O)[nH]1`, at Adenosine receptor A3 [1], the IC50 was 87 nM. Further, on Adenosine receptor A3 [2], affinity was put at a Ki of 16 nM. Further, the inhibition in assay [3] was 9%; in assay [4] it was 1%; in assay [5], 2%.

Take `COc1ccc(-n2cc3nc(Cc4ccccc4)[nH]c(=O)c3n2)cc1`: the IC50 at Adenosine receptor A3 [1] is 850 nM. The same compound yielded a Ki at Adenosine receptor A3 [2] of 250 nM. Besides, the inhibition in assay [3] stood at 10%; in assay [4], 1%; in assay [5], 4%.

With `CCc1nc2cn(-c3ccc(OC)cc3)nc2c(=O)[nH]1`, the IC50 on Adenosine receptor A3 [1] amounted to 63 nM. For the same compound, affinity at Adenosine receptor A3 [2] was put at a Ki of 14 nM. Besides, the inhibition in assay [3] worked out at 1%; in assay [4], 1%; in assay [5] it was 5%.

With `Cc1ccc(-n2cc3nc(C)[nH]c(=O)c3n2)cc1`, on Adenosine receptor A3 [1], the IC50 was determined as 46 nM. On Adenosine receptor A3 [2], the inhibition constant (Ki) was 10 nM. Besides, the inhibition was 1% in assay [3], 1% in assay [4] and 4% in assay [5].

Consider `O=c1[nH]cnc2cn(-c3ccccc3)nc12`, for which the IC50 at Adenosine receptor A3 [1] amounted to 725 nM. The compound further yielded a Ki at Adenosine receptor A3 [2] of 185 nM. The values for the inhibition in assay [3], in assay [4] and in assay [5] were 1%, 1% and 3%, respectively.

In general, IC50 refers to the concentration that gives 50% inhibition. A word on the Ki: it is a measure of affinity in units of concentration, obtained from inhibition or displacement. One may read the inhibition as the change of the read-out against control, counted positive when it falls.
